Read-outs that look alike come from different tables or passages of the source. Each block holds one compound with its values, some of them ahead of it.
What was measured:
[1] = format: in vivo, healthy Chinese subjects; conditions: single oral 100 mg imrecoxib, plasma
Summary of the method: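 Open-label parallel Phase I study in healthy Chinese adults aged 18–85 y, BMI 19–28 kg/m2, 1:1 sex. Single 100 mg tablet of test compound taken orally with 240 mL water after a 4 h fast. EDTA blood drawn predose and 0.5–72 h after dosing; plasma stored at −70°C. Parent compound plus hydroxyl and carboxyl metabolites measured by LC-MS/MS (C18, MRM, acetonitrile precipitation, internal standard). Non-compartmental analysis; group geometric mean ratios with 90% CI.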

Safety and tolerability = format: in vivo, healthy Chinese subjects
Summary of the method: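 Single 100 mg oral tablet given after fasting; subjects kept in a supervised Phase I ward until 72 h post-dose. Tolerability tracked through adverse-event monitoring, physical examinations, haematology, blood biochemistry, urinalysis and 12-lead ECG; clinical laboratory tests run in a CAP-accredited hospital laboratory. Elderly and non-elderly groups assessed in parallel.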

[2] = healthy subjects, single oral dose 30, 60, 90 and 200mg imrecoxib; cited from earlier work
COX-1/COX-2 = conditions: cited from earlier work
[3] = Elderly Group (N=9), single oral 100 mg imrecoxib
[4] = Elderly Group (N=9), single oral 100 mg imrecoxib, subjects (%)
[5] = Non-Elderly Group (N=10), single oral 100 mg imrecoxib
[6] = Non-Elderly Group (N=10), single oral 100 mg imrecoxib, subjects (%)

Geometric Mean AUC0-∞ ([1]; Group A (N=10), non-elderly): 148 h*ng/m | Geometric Mean AUC0-∞ ([1]; Group B (N=9), elderly): 193 h*ng/m | Geometric Mean Ratio B/A of AUC0-t ([1]; elderly (B) / non-elderly (A)): 134% | Geometric Mean Ratio B/A of AUC0-∞ ([1]; elderly (B) / non-elderly (A)): 130% | Geometric Mean Ratio B/A of Cmax ([1]; elderly (B) / non-elderly (A)): 139%
SMILES: CCCN1CC(c2ccc(S(C)(=O)=O)cc2)=C(c2ccc(C)cc2)C1=O [M0, imrecoxib]
All adverse events, Severity Grade I (Safety and tolerability; [3]): 2 | Aspartate transaminase increased, Severity Grade I (Safety and tolerability; [3]): 1 | Aspartate transaminase increased, Severity Grade II (Safety and tolerability; [3]): 0 | Aspartate transaminase increased, Severity Grade III (Safety and tolerability; [3]): 0 | Blood bilirubin increased, Severity Grade I (Safety and tolerability; [3]): 1 | Blood bilirubin increased, Severity Grade II (Safety and tolerability; [3]): 0 | Blood bilirubin increased, Severity Grade III (Safety and tolerability; [3]): 0 | Blood glucose increased, Severity Grade I (Safety and tolerability; [3]): 0 | Blood glucose increased, Severity Grade II (Safety and tolerability; [3]): 0 | Blood glucose increased, Severity Grade III (Safety and tolerability; [3]): 0 | White blood cell increased, Severity Grade I (Safety and tolerability; [3]): 0 | White blood cell increased, Severity Grade II (Safety and tolerability; [3]): 0 | White blood cell increased, Severity Grade III (Safety and tolerability; [3]): 0 | Acute upper respiratory infection, Incidence (%) (Safety and tolerability; [4]): 0(0.0%) | All adverse events, Incidence (%) (Safety and tolerability; [4]): 2(22.2%) | Aspartate transaminase increased, Incidence (%) (Safety and tolerability; [4]): 1(11.1%) | Blood bilirubin increased, Incidence (%) (Safety and tolerability; [4]): 1(11.1%) | Blood glucose increased, Incidence (%) (Safety and tolerability; [4]): 0(0.0%) | Fibrinogen decreased, Incidence (%) (Safety and tolerability; [4]): 0(0.0%) | White blood cell increased, Incidence (%) (Safety and tolerability; [4]): 0(0.0%) | All adverse events, Severity Grade I (Safety and tolerability; [5]): 2 | Aspartate transaminase increased, Severity Grade I (Safety and tolerability; [5]): 0 | Aspartate transaminase increased, Severity Grade II (Safety and tolerability; [5]): 0 | Aspartate transaminase increased, Severity Grade III (Safety and tolerability; [5]): 0 | Blood bilirubin increased, Severity Grade I (Safety and tolerability; [5]): 0 | Blood bilirubin increased, Severity Grade II (Safety and tolerability; [5]): 0 | Blood bilirubin increased, Severity Grade III (Safety and tolerability; [5]): 0 | Blood glucose increased, Severity Grade I (Safety and tolerability; [5]): 1 | Blood glucose increased, Severity Grade II (Safety and tolerability; [5]): 0 | Blood glucose increased, Severity Grade III (Safety and tolerability; [5]): 0 | Fibrinogen decreased, Severity Grade I (Safety and tolerability; [5]): 1 | White blood cell increased, Severity Grade I (Safety and tolerability; [5]): 1 | White blood cell increased, Severity Grade II (Safety and tolerability; [5]): 0 | White blood cell increased, Severity Grade III (Safety and tolerability; [5]): 0 | Aspartate transaminase increased, Incidence (%) (Safety and tolerability; [6]): 0(0.0%) | Blood bilirubin increased, Incidence (%) (Safety and tolerability; [6]): 0(0.0%) | Severity of all the AEs (Safety and tolerability; both groups, recovered without any medical intervention): mild | Gastrointestinal, cardiovascular or renal side effects observed (Safety and tolerability; both groups, single oral 100 mg imrecoxib): No concomitant gastrointestinal, cardiovascular or renal side effects | AEs considered to be ADRs (Safety and tolerability; elderly group): Increased aspartate transaminase and blood bilirubin | Tolerability (Safety and tolerability; non-elderly and elderly healthy subjects, oral): well tolerated | AEs regarded as adverse drug reaction (ADR) (Safety and tolerability; non-elderly group): increased blood glucose | Dose dependence of pharmacokinetics [2]: linear dynamic characteristics | Tmax [2]: about 2 hours | IC50COX-1/IC50COX-2 value (COX-1/COX-2): 6.39 | IC50COX-1/IC50COX-2 value relative to celecoxib (COX-1/COX-2): 77%

SMILES: CS(=O)(=O)c1ccc(C2=C(c3ccccc3)C(=O)OC2)cc1 [rofecoxib]
IC50COX-1/IC50COX-2 value (COX-1/COX-2): above 213
